Data set [1] in a line: Atropoisomer stability in solution. The class given is physicochemical.
Data set [2] addresses MCL-1 (Homo sapiens, UniProt Q07820). Nature of the data set: QA. The class given is binding. The note with it: QA MCL-1 Ki.
For data set [3], the system named is cleaved PARP. Briefly: In vivo PD: increase of cleaved PARP in AMO1 xenografted mice. The settings on record: AMO1 xenografted mice, 16 h after i.v. bolus treatment at 12.5 mg/kg. In a few lines:
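Female CB-17 SCID mice (6–7 weeks) were implanted s.c. with 5 × 10⁶ AMO-1 cells in 50:50 medium:Matrigel. At ~200 mm³ tumor volume they were randomized, n = 3 per group. Test compound in 20% HPbCD/25 mM HCl was given as a single 12.5 mg/kg i.v. bolus. Cleaved PARP increase was measured in tumors 16 h later.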

The test system of data set [4] is NCI-H929 cells. Briefly: MTT cell viability assay of NCI H929 cell line. The class given is cell-based. The note with it: than 16a.
Data set [5] in a line: In vivo PK characteristics. Set-up: species or system mice. The settings on record: mouse, iv, 12.5 mg/kg.
Data set [6] has as its system human multiple myeloma cell line xenograft (AMO-1). Briefly: AMO-1 efficacy model. The class given is in vivo, mice. The note with it: QD5, i.v. bolus; for %TGI (day): D14. In a few lines:
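Female CB-17 SCID mice (6–7 weeks) received 5 × 10⁶ AMO-1 cells s.c. in the right flank, in 50:50 growth medium:Matrigel. At ~200 mm³ they were randomized, n = 8. Freshly prepared test compound in 20% HPbCD/25 mM HCl was given i.v. daily ×5. Calipers were read 2–3×/week; volume = length × width²/2. TGI was taken at the control group's last day and at maximum; TGD used a 500 mm³ median.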

pKi: −log10 of the molar value.

Sequence of MCL-1 (Q07820 whole entry): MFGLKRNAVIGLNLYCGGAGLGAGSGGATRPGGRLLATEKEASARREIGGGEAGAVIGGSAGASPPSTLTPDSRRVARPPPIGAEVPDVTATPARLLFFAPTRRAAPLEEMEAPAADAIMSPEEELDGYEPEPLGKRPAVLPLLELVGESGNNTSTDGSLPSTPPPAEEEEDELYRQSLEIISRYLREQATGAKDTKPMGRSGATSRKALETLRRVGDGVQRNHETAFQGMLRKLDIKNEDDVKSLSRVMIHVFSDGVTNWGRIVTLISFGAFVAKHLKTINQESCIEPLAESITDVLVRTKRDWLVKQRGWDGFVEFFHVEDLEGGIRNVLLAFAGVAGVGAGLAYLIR

As for `COc1ccccc1-c1nccc(COc2ccccc2C[C@@H](Oc2ncnc3oc(-c4ccc(F)cc4)c(-c4ccc(OCCN5CCN(C)CC5)c(Cl)c4C)c23)C(=O)O)n1` [Compound 24, (2R)-2-{[5-{3-Chloro-2-methyl-4-[2-(4-methylpiperazin-1-yl)ethoxy]phenyl}-6-(4-fluorophenyl)furo[2,3-d]pyrimidin-4-yl]oxy}-3-(2-{[2-(2-methoxyphenyl)pyrimidin-4-yl]methoxy}phenyl)propanoic Acid], in data set [1], the atropoisomer stability entry was “equilibrate rapidly in solution to give a 1:1 mixture”. In data set [2], this compound gave a pKi of 10.44. Moreover, the “PARP activation (fold)” value in data set [3] is listed as 129 fold. Also, the “cellular activity, fold less” value in data set [4] turned out to be 10 fold. In data set [5], this compound showed an AUC of 56 µg·h/mL and a clearance of 0.15 L/h/kg. In data set [6] (6.25 mpk), the “time to reach 500 mm^3 (median of the group)” value came to 28 and the “%TGI (day)” value is given as 103.5 (D14) %. In addition, the “%TGI max (day)” value in data set [6] (6.25 mpk, d7) is given as 122.7 (d7) %. Moreover, in data set [6] (12.5 mpk), the “time to reach 500 mm^3 (median of the group)” value is recorded as 37 and the “%TGI (day)” value was 107.7 (D14) %. Besides, the “%TGI max (day)” value in data set [6] (12.5 mpk, d2) is recorded as 184.8 (d2) %.

Values taken from paper PMC8412899 (ACS Omega, 2021).
